Measurements taken from ChEMBL document CHEMBL4257543, “Structural optimization and antibacterial evaluation of rhodomyrtosone B analogues against MRSA strains” (Medchemcomm, 2018).
In brackets after ≈: the same amount, converted by molar mass. Activity calls are given as the source filed them.

Assays:
Staphylococcus aureus [1] = assay: Antibacterial activity against methicillin-resistant Staphylococcus aureus JCSC 4788 by micro dilution susceptibility test; assay type: functional
Procedure, shortened: (§1)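 Microbroth dilution MIC in Mueller–Hinton broth following CLSI guidelines, vancomycin as positive control; resazurin added as visible growth indicator. Assays run at least in triplicate.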

Staphylococcus aureus [2] = assay: Antibacterial activity against Staphylococcus aureus ATCC 6538 by micro dilution susceptibility test; assay type: functional; procedure, shortened: as §1
Staphylococcus aureus [3] = assay: Antibacterial activity against methicillin-resistant Staphylococcus aureus NCTC 10442 by micro dilution susceptibility test; assay type: functional; procedure, shortened: as §1
Staphylococcus aureus [4] = assay: Antibacterial activity against methicillin-resistant Staphylococcus aureus 85/2082 by micro dilution susceptibility test; assay type: functional; procedure, shortened: as §1
Enterococcus faecalis = assay: Antibacterial activity against Enterococcus faecalis ATCC 29212 by micro dilution susceptibility test; assay type: functional
Procedure, shortened: (§2)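 Microbroth dilution MIC in Mueller–Hinton broth following CLSI guidelines, with vancomycin as positive control; assays run at least in triplicate.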

Paenibacillus polymyxa = assay: Antibacterial activity against Bacillus polymyxa GIM 1.467 by micro dilution susceptibility test; assay type: functional; procedure, shortened: as §2
Shigella dysenteriae = assay: Antibacterial activity against Shigella dysenteriae CMCC 51252 by micro dilution susceptibility test; assay type: functional; procedure, shortened: as §1
Candida albicans = assay: Antibacterial activity against Candida albicans ATCC 10231 by micro dilution susceptibility test; assay type: functional; procedure, shortened: as §2
Staphylococcus aureus [5] = assay: Selectivity ratio of MIC for methicillin-resistant Staphylococcus aureus JCSC 3063 to MIC for methicillin-resistant Staphylococcus aureus JCSC 4788; assay type: functional
Staphylococcus aureus [6] = assay: Selectivity ratio of MIC for methicillin-resistant Staphylococcus aureus JCSC 4469 to MIC for methicillin-resistant Staphylococcus aureus JCSC 4788; assay type: functional
Staphylococcus aureus [7] = assay: Selectivity ratio of MIC for methicillin-resistant Staphylococcus aureus NCTC 10442 to MIC for methicillin-resistant Staphylococcus aureus JCSC 4788; assay type: functional
[8] = Selectivity ratio of MIC for methicillin-resistant Staphylococcus aureus N315 to MIC for methicillin-resistant Staphylococcus aureus JCSC 4788; assay type: functional
[9] = Selectivity ratio of MIC for vancomycin-resistant Enterococcus faecium to MIC for methicillin-resistant Staphylococcus aureus JCSC 4788; assay type: functional
RAW264.7 = assay: Cytotoxicity against mouse RAW264.7 cells by MTT assay; assay type: cell-based
Procedure, shortened: (§3)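 MTT viability assay after 24 h exposure to compound at 1.5625–100 µg mL⁻¹; control cells received DMSO at 0.5% (highest test-well level); IC50 given as mean ± SD of at least triplicate runs.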

MCF7 = assay: Cytotoxicity against human MCF7 cells by MTT assay; assay type: cell-based; procedure, shortened: as §3
SF-268 = assay: Cytotoxicity against human SF268 cells by MTT assay; assay type: cell-based; procedure, shortened: as §3
[10] = Selectivity ratio of IC50 for mouse RAW264.7 cells to MIC for methicillin-resistant Staphylococcus aureus JCSC 4788; assay type: toxicity
Procedure, shortened: (§4)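 Ratio of 24 h MTT cytotoxicity IC50 (compound 1.5625–100 μg mL−1, 0.5% DMSO control) to MIC against MRSA JCSC 4788 from CLSI microbroth dilution in MHB; IC50 values expressed as mean ± SD.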

[11] = Selectivity ratio of IC50 for human SF268 cells to MIC for methicillin-resistant Staphylococcus aureus JCSC 4788; assay type: toxicity; procedure, shortened: as §4
Staphylococcus aureus [12] = assay: Bactericidal activity against methicillin-resistant Staphylococcus aureus JCSC 4788 assessed as reduction in bacterial growth at 0.5 to 1 times MIC measured within 8 hrs by time kill assay relative to control; assay type: functional; parameters: scale not given: the % may be the effect or the level left
Procedure, shortened: (§5)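 Time-kill per CLSI: overnight MRSA JCSC 4788 adjusted in 0.85% NaCl to 10^6–10^7 CFU mL−1 and exposed to 0.5×, 1×, 2× and 4× MIC at 35 °C, vancomycin as comparator. Viable plate counts at 0.5, 2, 4, 8 and 24 h; two independent experiments.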

Staphylococcus aureus [13] = assay: Bactericidal activity against methicillin-resistant Staphylococcus aureus JCSC 4788 assessed as bacterial killing at 4 MIC measured within 0.5 hrs by time kill assay relative to control; assay type: functional; procedure, shortened: as §5
Staphylococcus aureus [14] = assay: Bactericidal activity against methicillin-resistant Staphylococcus aureus JCSC 4788 assessed as reduction in colony forming units at 2 times MIC measured after 2 hrs by time kill assay relative to control; assay type: functional; parameters: scale not given: the % may be the effect or the level left; procedure, shortened: as §5
Staphylococcus aureus [15] = assay: Induction of cytoplasmic membrane hyperpolarization in methicillin-resistant Staphylococcus aureus JCSC 4788 at 1 to 2 times MIC measured after 2 mins by Disc3(5) staining based fluorescence spectrophotometric method; assay type: functional, organism-based
Procedure, shortened: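 Exponential-phase MRSA JCSC 4788 washed and set to OD620 0.1 in 5 mM HEPES pH 7. Cells loaded with 0.4 μM DiSC3(5) plus 100 mM KCl for 20 min at 37 °C with agitation. Compound added at 0.5–8× MIC and fluorescence followed at ex 660/em 670 nm; mean ± SD.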

Staphylococcus aureus [16] = assay: Induction of cytoplasmic membrane disruption in methicillin-resistant Staphylococcus aureus JCSC 4788 measured after 3 hrs by SYTOX green dye based fluorescence microscopic analysis; assay type: functional, organism-based
Procedure, shortened: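 MRSA JCSC 4788 suspension (OD620 0.4) treated with compound or vancomycin for 3 h, stained with 3 μM SYTOX Green, fixed on glass slides and viewed by fluorescence microscopy at 485 nm excitation.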

Staphylococcus aureus [17] = assay: Induction of morphological changes in methicillin-resistant Staphylococcus aureus JCSC 4788 assessed as cytoplasmic membrane disruption at 4 times MIC measured after 3 hrs scanning electron microscopic analysis; assay type: functional, organism-based
Procedure, shortened: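 Exponential-phase MRSA JCSC 4788 treated at 37 °C and washed. Cells prefixed overnight in 0.1 M phosphate pH 7.2 with 2% glutaraldehyde and 2.5% paraformaldehyde, then post-fixed in 1% OsO4 for 2 h. Samples ethanol-dehydrated, freeze-dried, gold-coated and imaged by SEM.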

Staphylococcus aureus [18] = assay: Antibacterial activity against methicillin-resistant Staphylococcus aureus JCSC 4788 at sub-MIC re-passaged at 24 hrs intervals for 20 times by micro dilution susceptibility test; assay type: functional, organism-based
Procedure, shortened: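 Exponential-phase MRSA JCSC 4788 at 37 °C passaged into fresh MHB containing compound at a sub-inhibitory concentration and re-passaged at 24 h intervals up to at least 20 passages; MIC then redetermined by CLSI microbroth dilution in MHB. Resistance defined as a more than 4-fold increase over the initial MIC.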

Staphylococcus aureus [19] = assay: Antibacterial activity against methicillin-resistant Staphylococcus aureus JCSC 4788 in Balb/c mouse skin infection model assessed as reduction in skin ulcer formation at 40 ug administered as single dose via intradermal route measured 3 to 8 days post-infection; assay type: functional, organism-based
Procedure, shortened: (§6)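 Female BALB/c mice (18–20 g) injected intradermally in abdominal skin with 0.1 mL of MRSA JCSC 4788 (1×10^8 CFU) mixed with a single 40 μg dose in DMSO; DMSO-vehicle controls. Body weight and lesion size recorded daily for 11 days, ulcers imaged at 3 and 8 days; n = 6, mean ± SD.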

Staphylococcus aureus [20] = assay: Antibacterial activity against methicillin-resistant Staphylococcus aureus JCSC 4788 in Balb/c mouse skin infection model assessed as reduction in infection-induced morbidity by measuring increase in body weight at 40 ug administered as single dose via intradermal route measured daily for 11 days; assay type: functional, organism-based; procedure, shortened: as §6
Staphylococcus aureus [21] = assay: Antibacterial activity against methicillin-resistant Staphylococcus aureus JCSC 4788 in Balb/c mouse skin infection model assessed as reduction in infection-induced morbidity by measuring decrease in wound size at 40 ug administered as single dose via intradermal route measured daily for 11 days; assay type: functional, organism-based; procedure, shortened: as §6

CCCCCCCC(=O)c1c(O)cc(O)c2c1OC1=C(C(=O)C(C)(C)C(=O)C1(C)C)C2CC(C)C (stereo not drawn)
MIC (Staphylococcus aureus [1]): 0.25 to 0.5 µg/mL (≈ 0.516 to 1.03 µM)
MIC (Staphylococcus aureus [2]): 0.25 µg/mL (≈ 0.516 µM)
MIC (Staphylococcus aureus [3]): 0.5 µg/mL (≈ 1.03 µM)
MIC (Staphylococcus aureus [4]): 0.25 µg/mL (≈ 0.516 µM)
MIC (Enterococcus faecalis): 0.25 µg/mL (≈ 0.516 µM)
MIC (Paenibacillus polymyxa): > 32 µg/mL
MIC (Shigella dysenteriae): > 32 µg/mL
MIC (Candida albicans): > 32 µg/mL
Selectivity ratio (Staphylococcus aureus [5]): 0.5 - 2
Selectivity ratio (Staphylococcus aureus [6]): 0.5 - 2
Selectivity ratio (Staphylococcus aureus [7]): 0.5 - 2
Selectivity ratio [8]: 0.5 to 2
Selectivity ratio [9]: 0.5 to 2
IC50 (RAW264.7): 5.6 µg/mL (≈ 11.6 µM)
IC50 (MCF7): 9.98 µg/mL (≈ 20.6 µM)
IC50 (SF-268): 10.2 µg/mL (≈ 20.9 µM)
Selectivity ratio [10]: 22.4
Selectivity ratio [11]: 40.6
Activity (Staphylococcus aureus [12]): >90%
Activity (Staphylococcus aureus [13]): >90%
Activity (Staphylococcus aureus [14]): 99.9%
Activity (Staphylococcus aureus [15]): Active
Activity (Staphylococcus aureus [16]): Active
Activity (Staphylococcus aureus [17]): Active
Activity (Staphylococcus aureus [18]): Active
Activity (Staphylococcus aureus [19]): Active
Activity (Staphylococcus aureus [20]): Active
Activity (Staphylococcus aureus [21]): Active
